Source: the array DNA melting data of Ke et al. (doi:10.1101/2024.01.08.574731)

What was measured:
[1] = folding enthalpy; higher = less favourable; fluorescence melt of hairpins on a sequencing array, two-state fit; conditions: sodium 0.088 M
Outline: (§1)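 Cy3 signals were normalised both to pre-quench Cy3 and to control constructs. They came from library hairpins carrying annealed Cy3 and quencher oligos on a sequenced MiSeq flow cell, imaged in 50 mM Na-HEPES pH 8.0, 25 mM NaCl, in 2.5 °C steps up to 60 °C. Bootstrapped two-state fits gave melting temperature and folding enthalpy, and four replicates were combined by inverse variance. Fitted temperatures were then raised by 9.35 °C to match UV melts.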

[2] = melting temperature; fluorescence melt of hairpins on a sequencing array, two-state fit, raised by 9.35 °C to match UV melts; conditions: sodium 0.088 M
Outline: as §1

| Sequence | folding enthalpy [1] | Tm [2] |
| --- | --- | --- |
| GGACAGGGAAACTTGTCC (((((.(....).))))) | -37.1 kcal/mol | 49 °C |
| GCGTGGCGAAAGCTCCGC (((..((....))..))) | -22.1 kcal/mol | 54.8 °C |
| GGCCCTCGAAAGAGCGCC (((.(((....))).))) | -35.2 kcal/mol | 51.6 °C |
| GACATACCGAAAGGTGTC (((..(((....)))))) | -18.2 kcal/mol | 41.3 °C |
| GGTTCGGGAAACCAAACC ((((.((....)).)))) | -30.3 kcal/mol | 40.4 °C |
| GGATCGTCGAAAGACTCC (((..(((....)))))) | -11.8 kcal/mol | 28.9 °C |
| GCGTACAACGC ((((...)))) | -22.4 kcal/mol | 55.6 °C |
| GTCCCCGAAAGGGGTGAC ((((((....)))..))) | -8.1 kcal/mol | 45 °C |
| GGGAAAGGAAACTTTCTC (.(((((....))))).) | -20.4 kcal/mol | 38.4 °C |
| GACTTCGGAAACGGAGTC ((((.((....)).)))) | -39 kcal/mol | 49.4 °C |
| GTTGGACGAAAGTCTAAC (((.(((....))).))) | -26.3 kcal/mol | 51.4 °C |
| GGATCGGGAAACTGATCC (((((.(....).))))) | -39.1 kcal/mol | 52.4 °C |
| GGCAATGGAAACATTGCC (((((((....))))))) | -42.1 kcal/mol | 67 °C |
| GCCGATGGAAACATCGAC (.(((((....))))).) | -16.3 kcal/mol | 48 °C |
| GGTTCCGAAAGGATTACC ((((((....)))..))) | -19.9 kcal/mol | 34.6 °C |
| GAGAGTGGAAACGCTCTC (((((.(....).))))) | -36.8 kcal/mol | 51.7 °C |
| GGTCACGAAAGTGTTACC ((((((....)))..))) | -17.1 kcal/mol | 38.2 °C |
| GATTGCGGAAACACAATC (((((.(....).))))) | -28.9 kcal/mol | 41.6 °C |
| GCTAACGAAAGTTTCAGC ((((((....)))..))) | -14.2 kcal/mol | 29.7 °C |
| GAGTGAGCGAAAGCTCTC (((..(((....)))))) | -9.01 kcal/mol | 32.9 °C |
| GTGACCGGAAACGATCAC ((((.((....)).)))) | -39.6 kcal/mol | 46.6 °C |
| GCCTACGAAAGTACAGGC ((((((....)))..))) | -30.7 kcal/mol | 47.7 °C |
| GCTCTCGAAAGAGATAGC ((((((....)))..))) | -22.6 kcal/mol | 41.8 °C |
| GTCTCGGCGAAAGCCGAC (((..(((....)))))) | -4.96 kcal/mol | 35.6 °C |

| Sequence | folding enthalpy [1] | Tm [2] |
| --- | --- | --- |
| GAGAAGAAATTCTC (((((....))))) | -9.49 kcal/mol | 28.9 °C |
| GATCCCTCTAGGGATC ((((((....)))))) | -33.9 kcal/mol | 66.6 °C |
| GTGGGAGGAAACTTCCAC ((((.((....)).)))) | -41.1 kcal/mol | 49.2 °C |
| GGTGAAACGAAAGTTACC (((..(((....)))))) | -18 kcal/mol | 30.5 °C |
| GCCAAGCGAAAGCTGGC (((.(((....)))))) | -28.3 kcal/mol | 68.5 °C |
| GATCCCATGGGGGATC ((((((....)))))) | -32.4 kcal/mol | 60.1 °C |
| CAGATGAAAATCTG (((((....))))) | -22.9 kcal/mol | 44.4 °C |
| GTCCATGGAAACATGAAC ((.((((....)))).)) | -18.5 kcal/mol | 36.4 °C |
| GCGACCGTCGC ((((...)))) | -26.8 kcal/mol | 45.5 °C |
| GCGAACACGAAAGTGCGC (((..(((....)))))) | -21.2 kcal/mol | 51 °C |
| GCGCCGCGAAAGCTTCGC (((..((....))..))) | -15.6 kcal/mol | 54.7 °C |
| GCGGATGCCGC ((((...)))) | -10.5 kcal/mol | 58.8 °C |
| GAATCGCGAAAGCGTTC (((.(((....)))))) | -12.3 kcal/mol | 42 °C |
| GACTGCGAAAGCACGTC ((((((....))).))) | -15.8 kcal/mol | 56.4 °C |
| CGCACGGAAACGTTCGCG ((((((....)))..))) | -22.7 kcal/mol | 41.1 °C |
| ATTCAGAAATGAAT (((((....))))) | -11.5 kcal/mol | 29.3 °C |
| GCAGGGCGAAAGCAATGC (((..((....))..))) | -24.1 kcal/mol | 59.9 °C |
| CGCACCGGAAACGGGCG (((.(((....)))))) | -25.2 kcal/mol | 55.7 °C |
| GGTGGTGGAAACATCACC ((((.((....)).)))) | -41.3 kcal/mol | 52.3 °C |
| GATCGTAGTACGATC ((((((...)))))) | -29.6 kcal/mol | 54.7 °C |
| GGAGTCGAAAGACTTTCC ((((((....)))..))) | -11.1 kcal/mol | 34 °C |
| GCAGCCGAAAGGCCTTGC ((((((....)))..))) | -10.6 kcal/mol | 35.7 °C |
| GATCTCGGGCGAGATC ((((((....)))))) | -30.4 kcal/mol | 55.2 °C |
| CGAACTCGGAAACGATCG (((..(((....)))))) | -16.3 kcal/mol | 22.9 °C |

| Sequence | folding enthalpy [1] | Tm [2] |
| --- | --- | --- |
| GCAACGCGAAAGCCCTGC (((..((....))..))) | -7.63 kcal/mol | 23.8 °C |
| GTGCACCGAAAGGTCCAC (((.(((....))).))) | -27.3 kcal/mol | 45.2 °C |
| GTTGTACGAAAGTAGAAC (((.(((....))).))) | -30.1 kcal/mol | 44 °C |
| GAGCTGAAAAGCTC (((((....))))) | -27.2 kcal/mol | 57.2 °C |
| GAGGACGAAAGTCAGCTC ((((((....)))..))) | -15 kcal/mol | 42 °C |
| GGACGCGAAAGCGCTTCC ((((((....)))..))) | -13.2 kcal/mol | 47.5 °C |
| GTCACAGGAAACTGTAAC ((.((((....)))).)) | -17.3 kcal/mol | 30.9 °C |
| GCGTTGACACGC ((((....)))) | -21.2 kcal/mol | 50.1 °C |
| GATCACTGGTGTGATC ((((((....)))))) | -36.7 kcal/mol | 58 °C |
| GATCTCCGAAAGGATATC (((.(((....))).))) | -31.9 kcal/mol | 39.3 °C |
| GGTTTCGAAAGAATAACC ((((((....)))..))) | -20.1 kcal/mol | 31.5 °C |
| GCAGTGCGAAAGCACAGC ((.((((....)))).)) | -17.1 kcal/mol | 68.2 °C |
| GACTTGAAAAAGTC (((((....))))) | -26.7 kcal/mol | 44.5 °C |
| GACTGCGGAAACGCAATC ((.((((....)))).)) | -15.4 kcal/mol | 38 °C |
| GCGTAAGAACGC ((((....)))) | -15.8 kcal/mol | 49.5 °C |
| GCTCCGCGAAAGCCTAGC (((..((....))..))) | -10.7 kcal/mol | 34.7 °C |
| CGTCGTCGGAAACGAACG (((..(((....)))))) | -24.9 kcal/mol | 48.8 °C |
| GCGAGATTTCGC ((((....)))) | -20.1 kcal/mol | 50.1 °C |
| GGCCACGAAAGTGTAGCC ((((((....)))..))) | -25 kcal/mol | 53.1 °C |
| GATCGGTGTCCCGATC ((((((....)))))) | -38.3 kcal/mol | 58.4 °C |
| GATCTCACGCGAGATC ((((((....)))))) | -41.7 kcal/mol | 52.7 °C |
| GCGGAGCGAAAGCTTGGC ((..(((....)))..)) | -13.5 kcal/mol | 39.4 °C |
| GGTGAAGGAAACTTTGCC ((..(((....)))..)) | -25.4 kcal/mol | 34.6 °C |
| GAGATGGGAAACCGTCTC ((((.((....)).)))) | -38.2 kcal/mol | 49.6 °C |

| Sequence | folding enthalpy [1] | Tm [2] |
| --- | --- | --- |
| GTGCCTGCGAAAGCACAC (((..(((....)))))) | -7.25 kcal/mol | 55 °C |
| GATCAGTTCGCTGATC ((((((....)))))) | -44.9 kcal/mol | 54.1 °C |
| GCGCTGGGAAACCGGTGC ((.(.((....)).).)) | -42.6 kcal/mol | 51.5 °C |
| GCTATGCGAAAGCCAAGC (((..((....))..))) | -16.7 kcal/mol | 36.5 °C |
| GCAATGCGAAAGCACCGC ((..(((....)))..)) | -9.88 kcal/mol | 33 °C |
| GAAAGTGAAAACTTTC ((((((....)))))) | -27.2 kcal/mol | 47.7 °C |
| GCCTTTGGAAACGAAGGC (((((.(....).))))) | -35.4 kcal/mol | 51.6 °C |
| GATCAAAAAATTGATC ((((((....)))))) | -17.5 kcal/mol | 32.4 °C |
| GCGACGCGAAAGCCTGGC ((.(.((....)).).)) | -5.89 kcal/mol | 28.1 °C |
| GTGGTTGGAAACGACCAC (((((.(....).))))) | -41 kcal/mol | 54.7 °C |
| GATCGCCTATGCGATC ((((((....)))))) | -31.6 kcal/mol | 68.1 °C |
| GATCTATGCGTAGATC ((((((....)))))) | -41.5 kcal/mol | 48.2 °C |
| GTGTGCGGAAACGCATGC (..((((....))))..) | -15.9 kcal/mol | 49.6 °C |
| GGCACGGGAAACCGCGCC (((.(((....))).))) | -44.1 kcal/mol | 63.5 °C |
| GCGGCCCCCCGC ((((....)))) | -23.8 kcal/mol | 55 °C |
| GGAATACGAAAGTAGTCC (((.(((....))).))) | -33.9 kcal/mol | 51.8 °C |
| GGGCAGGGAAACTTGCCC (((((.(....).))))) | -47.7 kcal/mol | 55.9 °C |
| GTCTTCGGAAACGAAAAC ((.((((....)))).)) | -15.4 kcal/mol | 29.2 °C |
| GATCCCGTTGGGATC ((((((...)))))) | -31.5 kcal/mol | 64.4 °C |
| GTCCAGGAAACTGGAC ((((((....)))))) | -34 kcal/mol | 62.4 °C |
| GAGGGCCGAAAGGCCTC (((.(((....)))))) | -9.74 kcal/mol | 52.6 °C |
